Most compounds without a hit are left out; they make up all but 3.7% or so of the library.
XBP1 UPR activ = adaptive UPR (XBP1) activation. CHO-XBP1 luciferase reporter, IRE1-XBP1 UPR activation, luminescence; percent of tunicamycin response, DMSO as zero. actives 0.33% (n = 330,000). activation, % at 20 µM. AID 463104;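 active = versus positive control, 20 µM dose yields 30% or more activation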;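 also: 100% = tunicamycin at 10 µg/mL and 0% = DMSO only wells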
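Signal: luciferase luminescence; Assay system: CHO-XBP1 luciferase reporter cells; Amount: one thousand reporter cells per well; Dosing: 20 µM single concentration, DMSO 1%; Benchmarks: high control tunicamycin 10 µg/mL final, low control DMSO vehicle only; Schedule: 6 h compound exposure at 37 °C, 5% CO2; Evaluation: percent activation relative to tunicamycin reference.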
UPR CHOP act = apoptotic UPR (CHOP) activation | CHO-CHOP luciferase reporter, luminescence; percent of tunicamycin response over DMSO baseline | activation, % at 10 µM | actives 0.34% (n = 330,000);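 active = at 10 µM dose, activation of 40% or more, normalized to positive control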;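 also: 100% = tunicamycin at 10 µg/mL and 0% = DMSO alone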
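Test system: CHO CHOP reporter cells. Input: 500 CHO-CHOP cells per well. Medium: F12 with 10% FBS. Technique: luciferase luminescence. Measure: percent activation relative to tunicamycin control. Dosing: 10 µM compound, 0.5% DMSO. Timing: 16-18 h cell attachment, then 6 h compound exposure, 37 °C.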
Dynein cargo inh = blocks dynein driven cargo transport along microtubules. actives 0.47% (n = 220,000). z-score, hits read low. 3617.4 mouse cells, GR-EGFP nuclear translocation imaging; test concentration mostly 20 µM; stimulated with dexamethasone, 1 µM; stronger effect = lower value. AID 1381;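 active = plate z-score of nuclear minus cytoplasmic receptor signal below a set negative limit, without overly bright fluorescence or cell loss, cut at about -3.5 in these data, passing the limit was not always enough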;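 also: z-score of nuclear minus cytoplasmic ring GR-EGFP intensity difference per well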
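medium = tetracycline-free induction medium containing charcoal-stripped FBS | probe or stimulus = dexamethasone, 1.0 µM final | timing = 48 h induction, then 1 h compound, then 30 min agonist, 37 °C | detection = automated 10x imaging of fixed Hoechst-stained cells | read-out basis = nuclear versus cytoplasmic GR-EGFP signal, averaged per well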
Beta2AR agonist = human beta-2 adrenergic receptor agonism by FAP | P07550 | Am2.2-beta2AR cells, FAP receptor internalization, flow cytometry | response, % (concentration not given with the values) | actives 0.43% (n = 340,000) | AID 504454;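 active = response above a set limit, near 3 SD of response in nonfluorescent compounds, cut at about 42% in these data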
Target sequence (P07550 whole entry, looked up): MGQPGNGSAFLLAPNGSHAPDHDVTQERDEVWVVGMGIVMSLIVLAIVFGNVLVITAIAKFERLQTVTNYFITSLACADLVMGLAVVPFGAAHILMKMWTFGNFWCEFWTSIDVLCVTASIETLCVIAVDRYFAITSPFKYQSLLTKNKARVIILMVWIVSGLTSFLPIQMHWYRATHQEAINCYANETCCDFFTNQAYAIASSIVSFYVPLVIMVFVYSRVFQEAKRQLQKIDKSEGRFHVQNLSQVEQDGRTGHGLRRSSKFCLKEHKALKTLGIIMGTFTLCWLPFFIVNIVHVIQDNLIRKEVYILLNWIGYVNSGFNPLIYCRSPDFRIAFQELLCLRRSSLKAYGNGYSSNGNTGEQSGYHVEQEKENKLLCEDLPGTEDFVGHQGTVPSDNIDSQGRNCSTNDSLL
Mdm2 MdmX PPI = inhibitors of human Mdm2/MdmX interaction. O15151+Q00987. SaOS-2 split-luciferase Mdm2/MdmX complementation, luminescence. inhibition, % at 8 µM. actives 3% (n = 330,000);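 active = inhibition of at least 50% at 8 µM in the primary screen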
Mdm2 ligase inh = blocks human Mdm2 ubiquitin ligase activity | Q00987 | cell-based MDM2 ubiquitination luciferase reporter, 2 h; 0 = plate control, 100 = twice control, blank-subtracted | signal enhancement, % at 5 µM | actives 0.11% (n = 210,000) | AID 1230;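 active = signal enhancement of 30% or more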;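 also: luminescence tracks abundance of the self-degrading MDM2-luciferase fusion protein; higher signal means inhibition of MDM2 E3 ligase activity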
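Assay system: stable mammalian line carrying autodegrading MDM2–luciferase fusion reporter; amount: 2000 cells seeded into each well; buffer or medium: DMEM; benchmarks: plate control and blank wells; signal: luciferase luminescence; timing: 2 h compound exposure at 37 °C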
Mdm2-MdmX conf = confirmation of human Mdm2/MdmX interaction inhibitors | shares compounds with Mdm2 MdmX PPI | Mdm2-MdmX binding, luminescent assay | inhibition, % at 8 µM | actives 55% (n = 10,000) | AID 489028; in the data active = inhibition above about 40%
Full FLuc ctr = full-length luciferase inhibition in Mdm2/MdmX counter-screen; shares compounds with Mdm2 MdmX PPI; SaOS-2 full-length luciferase counterscreen, luminescence; inhibition, % at 8 µM; actives 77% (n = 6,200);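 active = mean inhibition at 8 µM reaching about 37%, which flags the compound as non-specific, limit read from the data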;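 also: p53-null SaOS-2 cells with luciferase driven by a doxycycline-inducible promoter; compound on cells about two nights before reading with doxycycline added after day one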
Starred values were filed as active, the others as inactive; · = no result shown.

SMILES	XBP1 UPR activ	UPR CHOP act	Dynein cargo inh	Beta2AR agonist	Mdm2 MdmX PPI	Mdm2 ligase inh	Mdm2-MdmX conf	Full FLuc ctr
COc1ccc(-c2nn(-c3ccccc3)cc2C(=O)NC2CCCCC2C)cc1 (stereo unspecified)	12.0	4.1	·	-10.1	73.8*	·	29.4	·
Cn1c(Sc2ccc(Cl)cc2)c(C=O)c2ccccc21	2.3	-1.8	-0.314	6.9	80.8*	-18.2	77.0*	56.9*
CNc1nc(-c2ccc3c(c2)CCN3S(=O)(=O)c2ccccc2)c(C)s1	-3.2	0.8	0.115	4.5	2.8	16.6	·	·
O=C(CCC(=O)c1ccc(F)cc1)OCc1nnc(-c2ccc([N+](=O)[O-])cc2)o1	-0.5	0.6	·	-2.6	-13.1	·	·	·
Cc1ccc(NC(=O)CN2C(=O)NC(C)(C3CC3)C2=O)cc1S(=O)(=O)N1CCCCC1 (stereo unspecified)	0.2	-0.1	·	0.8	11.5	·	·	·
Cc1ccccc1CN1C(=O)/C(=C\c2ccc(C(=O)NCCN3CCOCC3)cc2)Sc2ccccc21	-3.6	2.3	·	9.0	45.1	·	·	·
Cc1c(C(=O)N(CCO)Cc2ccccc2)oc2c(F)cccc12	6.8	1.4	·	-3.5	-58.4	·	·	·
O=C(CS(=O)(=O)Cc1ccccc1)Nc1nc2c(s1)CCCC2	-0.1	0.6	-0.825	0.5	19.0	-6.1	·	·
CC1=C/C(=N\NC(=S)Nc2cccnc2)CC(C)(C)C1	·	·	1.25	1.8	·	-92.0	·	·
COC(=O)N1C(=O)[C@@](Cc2ccccc2)(c2ccccc2)N1C(=O)OC	-3.9	0.4	·	10.0	61.4*	·	50.2*	57.3*
Cc1ccc(C2C(C#N)=C(N)Oc3cc4c(cc32)OCO4)cc1 (stereo unspecified)	4.7	-1.1	0.187	-3.5	55.4*	9.7	65.2*	63.9*
CCC(/C=C1\Sc2ccc(OC)cc2N1CC)=C\c1sc2ccc(OC)cc2[n+]1CCCS(=O)(=O)[O-]	-2.4	-2.4	-0.549	-15.9	53.9*	-20.1	24.9	·
COc1ccccc1CNC(=O)C1(NC(=O)Nc2ccc(C)cc2)CCCCC1	-0.5	-1.5	-0.732	7.7	-34.6	-2.4	·	·
C=C1CCC[C@]2(C)C[C@H]3OC(=O)C(CN4CC(C)OC(C)C4)[C@H]3C[C@@H]12 (stereo partly specified)	-3.7	1.8	·	4.1	35.0	·	·	·
N#CC1CCN(C(=O)c2ccc3c(Cl)c4c(nc3c2)CCCC4)CC1	1.9	1.0	·	-11.1	52.4*	·	-15.2	·
CCCC(=O)NC(c1ccccc1OC)c1ccc2cccnc2c1O (stereo unspecified)	6.2	1.4	2.62	9.2	77.1*	-12.6	81.7*	49.8*
COc1ccc(C(=O)Nn2c(SCC(=O)c3ccccc3)nc3ccccc3c2=O)cc1	-4.0	-2.9	-1.15	7.9	54.4*	-57.5	51.6*	126.6*
O=C(Nc1cccc(NC(=O)c2ccccc2Cl)c1)c1ccc([N+](=O)[O-])o1	-0.5	25.0	·	14.7	60.6*	·	58.0*	42.4*
CC1C/C(=C/c2ccncc2)C(=O)/C(=C/c2ccncc2)C1 (stereo unspecified)	2.4	35.7	-6.02*	27.4	99.0*	-5.0	99.2*	51.2*
CC1c2cc3c(cc2CCN1C(=O)c1ccc(Br)cc1)OCCCO3 (stereo unspecified)	-4.0	-2.2	·	-0.8	69.5*	·	45.7*	46.6*
CCOC(=O)C(=O)Nc1cc(C)nn1-c1nc2ccccc2[nH]1	1.4	4.4	2.17	14.4	7.2	-7.1	·	·
Cc1cccc(NC(=S)NCCC(c2ccccc2)c2ccccc2)c1	-1.3	-1.0	-0.0175	4.2	53.2*	-7.8	6.7	·
C[C@H]1CN=C(N(C)C)N1CCCCc1ccccc1	-0.7	0.2	·	-1.0	4.4	·	·	·
CCCN(CCC)C(=O)CSc1nc2n[nH]c(C)c2c(=N)n1-c1ccc(OCC)cc1	13.4	3.2	0.363	-6.0	33.2	-6.8	·	·
CCO[C@H]1OC(C(=O)NCc2nc3ccccc3[nH]2)=C[C@@H](C2CC2)[C@@H]1CCCO	-1.0	-0.3	0.198	16.7	53.4*	·	72.5*	68.7*
SMILES	XBP1 UPR activ	UPR CHOP act	Dynein cargo inh	Beta2AR agonist	Mdm2 MdmX PPI	Mdm2 ligase inh	Mdm2-MdmX conf	Full FLuc ctr
CC1CCc2nc(N)c(C#N)c(-c3cccnc3)c2C1 (stereo unspecified)	2.9	-2.3	-0.568	-9.0	84.3*	-34.3	78.5*	20.8
CC(CN1CCN(C)CC1)OC(=O)c1ccc(Cl)cc1 (stereo unspecified)	3.4	2.2	-0.676	-3.8	10.2	-14.3	·	·
C[C@H](NC(=O)C1CC(=O)N(c2ccc3c(c2)OCO3)C1)C(=O)NC1CCCCC1 (stereo partly specified)	-4.6	-1.8	·	-3.3	12.6	·	·	·
CCC(Cc1ccccc1)NS(=O)(=O)c1c(C)nc2sccn2c1=O (stereo unspecified)	1.7	2.0	·	-5.7	-1.8	·	·	·
Cc1cccc2sc(N(CCCN(C)C)C(=O)CCc3ccccc3)nc12	2.5	3.8	2.57	32.1	59.8*	-13.9	23.3	·
O=C(Cc1n[nH]c(=O)c2ccccc12)OCc1c(Cl)cccc1Cl	0.4	0.6	2.13	-7.0	57.1*	-11.1	54.8*	62.0*
CN(C)CCn1cnc2c(c1=N)C(c1ccccc1)c1ccc3ccccc3c1O2 (stereo unspecified)	8.3	2.5	·	15.2	98.0*	·	70.8*	40.4*
COc1ccc(-c2csc(NC(CO)c3nc4ccccc4n3Cc3ccc(C)cc3)n2)cc1 (stereo unspecified)	-1.7	2.7	·	1.9	1.6	·	·	·
COc1ccc(/C=N/NC(=O)CCn2cnc(-c3ccccc3)c2-c2ccccc2)cc1	14.8	1.6	-0.257	10.0	58.0*	-11.9	71.5*	95.6*
O=C1C[C@H](NC(=O)OCc2ccccc2)CO1	-1.1	-2.1	·	7.5	-3.5	·	·	·
O=C(CC1S/C(=N/N=C/C=C/c2ccccc2)NC1=O)Nc1ccc(Cl)c(Cl)c1 (stereo unspecified)	-0.1	0.7	-0.461	1.5	62.7*	-14.0	11.6	·
c1ccc(-c2nnc(N3CCN(c4ccccn4)CC3)c3ccccc23)cc1	0.0	3.4	0.0075	22.5	30.7	-1.9	·	·
COC(=O)/C(=C\Nc1ccc(Cl)c2ccccc12)c1ncc(C(F)(F)F)cc1Cl	-1.8	1.9	-0.495	-4.6	58.8*	-14.7	4.0	·
CCN(CC)CCN1C(=O)C(O)=C(C(=O)c2cc3cccc(OC)c3o2)C1c1ccc(F)cc1 (stereo unspecified)	-2.5	1.3	0.0772	-2.7	1.0	0.5	·	·

Screening results deposited in PubChem BioAssay by several laboratories.
